Some of the results follow. Unmarked numbers belong to inactive results. Calls of active or inactive are those of the source. Cut-off read from the data, not from the text of the source, unless noted: active = inhibition above about 13%; inactive = the rest.
Experiments:
[1] = Gal4-VP16 luciferase reporter inhibitors, counter-screen for COUP-TFII antagonist project, cell-based, luminescence, HEK293 (AID 687007); conditions: at 8.5 µM, active compounds read high
[2] = biological target: COUP transcription factor 2 (Homo sapiens) (UniProt P24468); assay: NR2F2 transcriptional activity inhibitors, confirmation, cell-based, luciferase reporter, HEK293, triplicate (AID 687008;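 active = mean inhibition over three repeats above a set limit taken from the earlier primary screen, cut at about 38% in these data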;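 note: 100% = cells given the luciferase reporter alone without the COUP-TF2 vector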); conditions: HEK293 NGFI-A luciferase reporter, luminescence; at 8.5 µM; active compounds read high
Chain of COUP transcription factor 2 (Homo sapiens) (P24468 whole entry, looked up): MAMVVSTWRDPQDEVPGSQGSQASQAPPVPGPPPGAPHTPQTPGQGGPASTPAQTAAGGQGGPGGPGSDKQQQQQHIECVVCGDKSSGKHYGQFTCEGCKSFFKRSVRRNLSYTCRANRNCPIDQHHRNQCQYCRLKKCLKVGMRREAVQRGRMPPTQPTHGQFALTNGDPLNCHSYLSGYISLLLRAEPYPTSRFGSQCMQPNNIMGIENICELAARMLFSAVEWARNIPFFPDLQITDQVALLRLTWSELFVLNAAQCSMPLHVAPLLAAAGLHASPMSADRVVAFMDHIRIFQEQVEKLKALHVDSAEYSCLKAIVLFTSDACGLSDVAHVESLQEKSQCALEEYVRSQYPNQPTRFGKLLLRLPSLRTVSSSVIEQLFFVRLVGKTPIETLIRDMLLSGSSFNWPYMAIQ

[3] = biological target: (Lyso)-N-acylphosphatidylethanolamine lipase (Mus musculus) (UniProt Q8VD66); assay: ABHD4 inhibitors, retest, confirmation, biochemical, fluorescence polarization, mouse (AID 720658;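 active = mean inhibition across replicates above the hit cutoff set in the primary screen, cut at about 30% in these data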); conditions: purified mABHD4, FP-Rh probe fluorescence polarization; at 8.92 µM; active compounds read high
Chain of (Lyso)-N-acylphosphatidylethanolamine lipase (Mus musculus) (Q8VD66 whole entry, looked up): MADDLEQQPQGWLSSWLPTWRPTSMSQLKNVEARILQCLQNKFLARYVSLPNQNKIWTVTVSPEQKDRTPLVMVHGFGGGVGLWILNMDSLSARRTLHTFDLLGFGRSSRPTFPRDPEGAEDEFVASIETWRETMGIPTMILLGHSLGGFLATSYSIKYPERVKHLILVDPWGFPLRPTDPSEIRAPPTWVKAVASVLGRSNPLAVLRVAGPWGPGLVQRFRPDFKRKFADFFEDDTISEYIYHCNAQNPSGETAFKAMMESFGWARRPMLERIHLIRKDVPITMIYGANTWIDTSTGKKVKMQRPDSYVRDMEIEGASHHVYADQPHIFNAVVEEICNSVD
Outline: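 Test system: wild-type mouse ABHD4. Medium: HEPES-saline buffer with 0.01% Pluronic F-127. Doses: single nominal compound dose 8.92 µM, 0.89% DMSO final. Timing: pre-incubation 45 min, probe exposure 60 min, 25 °C. Technique: FP readout, ex 525 nm, em 598 nm. Control set: S159A mutant ABHD4 plus DMSO as 100%, wild-type plus DMSO 0%.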

[4] = test system: DAF-12 nuclear receptor (Heterodera glycines), GAL4-LBD fusion; assay: H. glycines DAF-12 receptor agonists, confirmation, cell-based, luminescence, HEK293, GAL4-LBD fusion (AID 743050;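 active = mean activation over triplicate wells above the hit cutoff derived from the earlier primary screen, cut at about 11% in these data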;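 note: 0% = DMSO low control and 100% = 2 mM sodium butyrate high control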); conditions: HEK293 GAL4-hgDAF12 luciferase reporter, agonist mode; at 6.8 µM; active compounds read high; percent of butyrate response
[5] = biological target: Oxysterols receptor LXR-beta (Homo sapiens) (UniProt P55055); assay: LXR agonists, Gal4 luciferase reporter, confirmation, counter-screen for hgDAF-12 agonist project, cell-based, luminescence, HEK293, H. glycines campaign (AID 743051;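 active = mean activation of the triplicate above a set limit carried over from the primary screen, none filed active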); conditions: 24 h, at 6.8 µM, active compounds read high
Chain of Oxysterols receptor LXR-beta (Homo sapiens) (P55055 whole entry, looked up, the tested form may be a part): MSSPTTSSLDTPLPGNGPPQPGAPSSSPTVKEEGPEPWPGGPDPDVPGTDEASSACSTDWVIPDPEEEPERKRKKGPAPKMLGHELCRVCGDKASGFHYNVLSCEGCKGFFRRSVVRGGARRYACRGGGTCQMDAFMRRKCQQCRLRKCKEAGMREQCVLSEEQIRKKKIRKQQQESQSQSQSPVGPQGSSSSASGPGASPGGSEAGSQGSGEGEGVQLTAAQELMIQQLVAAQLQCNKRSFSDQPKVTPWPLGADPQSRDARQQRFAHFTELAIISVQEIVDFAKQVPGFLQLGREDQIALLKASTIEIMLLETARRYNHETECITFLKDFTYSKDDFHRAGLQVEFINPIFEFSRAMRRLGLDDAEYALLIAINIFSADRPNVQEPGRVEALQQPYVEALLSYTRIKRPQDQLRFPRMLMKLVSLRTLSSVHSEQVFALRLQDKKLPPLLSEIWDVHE
Outline: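 System: HEK293 cells with Gal4-LXR and tk-luc reporter. Compound dosing: single nominal test compound dose of 6.8 µM. Timing: 3 h cell plating, then 24 h compound exposure at 37 °C. Detection: One-Glo luminescence after 15 min. Read-out basis: percent activation relative to median DMSO and positive-control wells. Benchmarks: DMSO low control, 0.68% final.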

[6] = biological target: Oxysterols receptor LXR-beta (Homo sapiens) (UniProt P55055); assay: LXR agonists, Gal4 luciferase reporter, confirmation, counter-screen for hcDAF-12 agonist project, cell-based, luminescence, HEK293, H. contortus campaign (AID 743027;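 active = mean percent activation of the reporter above a cutoff set as the average over tested compounds plus their standard deviation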); conditions: HEK293 Gal4-LXR tk-luc reporter, 24 h, at 6.8 µM, active compounds read high, normalized: DMSO 0%, positive control 100%
Outline: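 Assay system: Gal4-LXR and tk-luc reporter transfected HEK293 cells; Compound: 6.8 µM single dose; Times: one-day compound treatment at 37 °C; Technique: One-Glo luciferase luminescence; Read-out basis: % activation relative to DMSO and positive-control wells; Benchmarks: DMSO low control, positive-control high control; Repeats: three replicates per compound.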

[7] = test system: Nuclear hormone receptor DAF-12 (Haemonchus contortus); assay: H. contortus DAF-12 receptor agonists, confirmation, cell-based, luminescence, HEK293, lit1-tk-luc, triplicate (AID 743032;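 active = mean activation across triplicate tests above the threshold derived from the earlier primary screen, cut at about 5.5% in these data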;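 note: 0% = DMSO only wells and 100% = 3 µM Δ7-dafachronic acid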); conditions: HEK293 hcDAF-12 lit1-tk-luc reporter, at 6.8 µM, active compounds read high, % of Δ7-dafachronic acid response

CCOC(=O)C1(CCOc2ccccc2)CCN(Cc2cc(OC)cc(OC)c2)CC1
inhibition [1]: 6.8% | inhibition [2]: 9.24%

CN(C(=O)c1cccc(NC(=O)Cc2cccc([N+](=O)[O-])c2)c1)C1CCCCC1
inhibition [1]: -3.36% | inhibition [2]: 1.83%

O=C(Nc1ccc(S(=O)(=O)NCC2CCCO2)cc1)c1ccc(F)cc1 (stereo unspecified)
inhibition [1]: 3.93% | inhibition [2]: 13.8%

Cc1nc(C(=O)NCc2ccccc2)sc1C1(C)CC(c2cccnc2)=NO1 (stereo unspecified)
inhibition [1]: -2.73% | inhibition [2]: 6.06%

COc1ccc(Br)cc1/C=N/Nc1ccc(Cl)c(C(=O)O)c1
inhibition [3]: 32.5% (active)

CCOc1cc(/C=C2/N=C(c3ccc(C(C)(C)C)cc3)OC2=O)cc(Cl)c1OS(C)(=O)=O
inhibition [3]: 18.8%

Cc1ccc(OCC(=O)Nc2ccc(N3CCN(C(=O)c4ccco4)CC3)cc2)c(C)c1
inhibition [1]: 4.51% | inhibition [2]: 24.3%

COc1ccc(OC)c(CNC(=O)Cn2nc(C)c3c(C)n(-c4ccc(C)cc4)nc3c2=O)c1
inhibition [1]: -4.78% | inhibition [2]: 51.1% (active)

Cc1oc2cc(Br)c(O)c(Br)c2c1C(=O)c1ccccc1
inhibition [3]: 53% (active)

O=C(O)c1ccc(N/N=C/c2cn(-c3ccccc3)nc2-c2cccs2)cc1
activation [4]: 19.1% (active) | activation [5]: 0.89%

O=C(O)c1ccccc1CSc1nc2ccccc2s1
activation [6]: 0.24% | activation [7]: 9.05% (active)

CCCc1cc(C(=O)Nc2ccc(Cl)cn2)cs1
activation [6]: 1.33% | activation [7]: 4.99%
